Laboratory results: ChEMBL document CHEMBL5042517, “Discovery, X-ray Crystallography, and Anti-inflammatory Activity of Bromodomain-containing Protein 4 (BRD4) BD1 Inhibitors Targeting a Distinct New Binding Site” (J Med Chem, 2022)
Converted amounts (≈) assume the structure as drawn. The source made the active and inactive calls. No cut-off for these calls is given here.

Experiments:
[1] = Antiinflammatory activity in human SAEC assessed as inhibition of Poly(I:C) induced CIG5 expression pretreated for 24 hrs followed by Poly(I:C) addition for 4 hrs by qRT-PCR analysis; assay type: functional, cell-based
Procedure, shortened: (§1)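 Poly(I:C) 10 μg/mL then added for 4 h. CIG5 or IL-6 mRNA measured by qRT-PCR (ΔΔCt, PPIA normalized). IC50 from a four-parameter fit, mean ± SD of three independent runs.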

[2] = Antiinflammatory activity in human SAEC assessed as inhibition of Poly(I:C) induced IL-6 expression pretreated for 24 hrs followed by Poly(I:C) addition for 4 hrs by qRT-PCR analysis; assay type: functional, cell-based; procedure, shortened: as §1
[3] = biological target: T1, Bromodomain-containing protein 4 (Homo sapiens, UniProt O60885); experiment: Binding affinity to wild type human BRD4 BD1 (42 to168 residues) expressed in bacterial competent cells assessed as increase in thermal stability by thermal shift assay
[4] = biological target: Bromodomain-containing protein 2 (Homo sapiens, UniProt P25440); experiment: Binding affinity BRD2 BD2 (unknown origin) incubated for 1 hr by TR-FRET assay
Chain of Bromodomain-containing protein 2 (P25440 whole entry): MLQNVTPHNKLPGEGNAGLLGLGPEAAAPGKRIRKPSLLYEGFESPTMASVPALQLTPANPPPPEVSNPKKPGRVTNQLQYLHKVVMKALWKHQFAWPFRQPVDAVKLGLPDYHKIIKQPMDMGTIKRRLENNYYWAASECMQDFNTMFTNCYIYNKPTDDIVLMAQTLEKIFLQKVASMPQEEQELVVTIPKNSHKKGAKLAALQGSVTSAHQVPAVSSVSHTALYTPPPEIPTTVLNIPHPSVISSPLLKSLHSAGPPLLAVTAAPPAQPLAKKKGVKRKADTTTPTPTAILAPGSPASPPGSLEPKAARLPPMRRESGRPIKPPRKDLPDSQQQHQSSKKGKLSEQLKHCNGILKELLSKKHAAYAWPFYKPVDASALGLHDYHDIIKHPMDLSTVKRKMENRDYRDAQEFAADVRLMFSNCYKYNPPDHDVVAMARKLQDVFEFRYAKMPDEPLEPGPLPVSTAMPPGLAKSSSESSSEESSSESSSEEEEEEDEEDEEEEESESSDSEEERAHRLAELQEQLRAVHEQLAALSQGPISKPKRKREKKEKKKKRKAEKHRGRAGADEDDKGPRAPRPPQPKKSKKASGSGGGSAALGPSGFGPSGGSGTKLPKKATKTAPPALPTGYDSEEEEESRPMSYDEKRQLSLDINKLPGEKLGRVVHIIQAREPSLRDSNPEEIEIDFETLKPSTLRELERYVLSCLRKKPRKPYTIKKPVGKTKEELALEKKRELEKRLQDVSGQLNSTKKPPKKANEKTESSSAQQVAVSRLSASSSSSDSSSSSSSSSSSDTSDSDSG
Procedure, shortened: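 Commercial TR-FRET kit with recombinant BRD2 bromodomain. Inhibitor at 0.01 nM–100 μM, 1 h at room temperature. Excitation 340 nm; 670/620 nm emission ratio read with 100 μs delay. IC50 from a four-parameter fit, mean of three runs.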

[5] = biological target: Bromodomain-containing protein 3 (Homo sapiens, UniProt Q15059); experiment: Binding affinity BRD3 BD1 (unknown origin) incubated for 1 hr by TR-FRET assay
Chain of Bromodomain-containing protein 3 (Q15059 whole entry): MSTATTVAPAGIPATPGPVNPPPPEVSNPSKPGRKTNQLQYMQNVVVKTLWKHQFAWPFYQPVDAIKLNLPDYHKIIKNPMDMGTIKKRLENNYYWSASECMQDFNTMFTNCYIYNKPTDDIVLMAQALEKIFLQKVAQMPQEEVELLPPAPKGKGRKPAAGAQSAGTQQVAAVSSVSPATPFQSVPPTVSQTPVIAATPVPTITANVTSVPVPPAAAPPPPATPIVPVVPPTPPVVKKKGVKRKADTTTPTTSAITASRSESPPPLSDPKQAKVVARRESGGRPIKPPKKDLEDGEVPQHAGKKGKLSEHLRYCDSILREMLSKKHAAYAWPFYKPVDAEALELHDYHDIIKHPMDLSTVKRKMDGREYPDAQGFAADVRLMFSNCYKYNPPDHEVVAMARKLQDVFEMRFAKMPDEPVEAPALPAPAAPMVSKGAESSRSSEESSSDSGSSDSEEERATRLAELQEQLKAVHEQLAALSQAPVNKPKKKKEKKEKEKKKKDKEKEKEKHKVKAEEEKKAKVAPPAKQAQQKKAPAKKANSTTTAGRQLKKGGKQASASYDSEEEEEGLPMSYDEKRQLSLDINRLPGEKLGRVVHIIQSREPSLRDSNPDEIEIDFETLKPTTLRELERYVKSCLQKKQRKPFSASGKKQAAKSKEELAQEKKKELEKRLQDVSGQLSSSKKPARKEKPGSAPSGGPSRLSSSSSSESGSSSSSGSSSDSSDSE

[6] = biological target: Bromodomain testis-specific protein (Homo sapiens, UniProt Q58F21); experiment: Binding affinity BRDT BD2 (unknown origin) incubated for 1 hr by TR-FRET assay
[7] = biological target: T1, Bromodomain-containing protein 4; experiment: Binding affinity to wild type human BRD4 BD2 (349 to 461 residues) expressed in bacterial competent cells assessed as increase in thermal stability by thermal shift assay
[8] = Volume of distribution at steady state in rat at 10 mg/kg, iv; assay type: ADME, organism-based; conditions: in vivo, read-out: Vdss
[9] = Clearance in rat at 10 mg/kg, iv; assay type: ADME, organism-based; conditions: in vivo
[10] = Aqueous solubility of the compound after 24 hrs by HPLC analysis; assay type: physicochemical; conditions: buffer
Procedure, shortened: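 Compound suspended in water and shaken 24 h at 25 °C, then centrifuged and filtered. Supernatant analyzed by C18 reverse-phase HPLC with one-point calibration against solutions of known concentration.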

[11] = test system: Mus musculus; experiment: Antiinflammatory activity in C57BL/6 mouse model of poly(I:C)-induced acute airway inflammation assessed as inhibition of neutrophilic inflammation around small sized airways at 10 mg/kg, po administered 1 day prior to poly(I:C) stimulation by H and E staining based analysis; assay type: functional; design: scale not given: the % may be the effect or the level left
[12] = test system: Mus musculus; experiment: Antiinflammatory activity in C57BL/6 mouse model of poly(I:C)-induced acute airway inflammation assessed as inhibition of neutrophilic inflammation around medium sized airways at 10 mg/kg, po administered 1 day prior to poly(I:C) stimulation by H and E staining based analysis; assay type: functional; design: scale not given: the % may be the effect or the level left
[13] = test system: Mus musculus; experiment: Antiinflammatory activity in C57BL/6 mouse model of poly(I:C)-induced acute airway inflammation assessed as decrease in IL-6 gene expression in lung tissue at 10 mg/kg, po administered 1 day prior to poly(I:C) stimulation; assay type: functional, organism-based
[14] = test system: Mus musculus; experiment: Antiinflammatory activity in C57BL/6 mouse model of poly(I:C)-induced acute airway inflammation assessed as decrease in KC gene expression in lung tissue at 10 mg/kg, po administered 1 day prior to poly(I:C) stimulation; assay type: functional, organism-based
[15] = test system: Mus musculus; experiment: Antiinflammatory activity in C57BL/6 mouse model of poly(I:C)-induced acute airway inflammation assessed as decrease in ISG54 gene expression in lung tissue at 10 mg/kg, po administered 1 day prior to poly(I:C) stimulation; assay type: functional, organism-based
[16] = test system: Mus musculus; experiment: Antiinflammatory activity in C57BL/6 mouse model of poly(I:C)-induced acute airway inflammation assessed as decrease in H3K122Ac accumulation in lung tissue at 10 mg/kg, po administered 1 day prior to poly(I:C) stimulation by immunofluorescence analysis; assay type: functional, organism-based
Procedure, shortened: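 Same mouse model: 10 mg/kg po one day before, plus a second dose with intranasal poly(I:C) (300 μg). Lungs collected one day later. H3K122Ac detected by immunofluorescence on paraffin lung sections and quantified as fold change in total fluorescence intensity.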

[17] = test system: SAEC; experiment: Antiinflammatory activity in human SAEC assessed as decrease in H3K122Ac accumulation by immunofluorescence analysis; assay type: functional, cell-based
Procedure, shortened: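 Immortalized human small airway epithelial cells stimulated with poly(I:C) at 10 μg/mL. H3K122Ac detected by immunofluorescence and quantified as fold change in total fluorescence intensity.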

[18] = test system: Mus musculus; experiment: Antiinflammatory activity in C57BL/6 mouse model of poly(I:C)-induced acute airway inflammation assessed as decrease in total cells level in BALF at 10 mg/kg, po administered 1 day prior to poly(I:C) stimulation; assay type: functional, organism-based
[19] = test system: Mus musculus; experiment: Antiinflammatory activity in C57BL/6 mouse model of poly(I:C)-induced acute airway inflammation assessed as decrease in neutrophils level in BALF at 10 mg/kg, po administered 1 day prior to poly(I:C) stimulation; assay type: functional, organism-based
[20] = biological target: T1, Bromodomain-containing protein 4
[21] = biological target: T1, Bromodomain-containing protein 4; remark: listed apart in the source
[22] = biological target: T1, Bromodomain-containing protein 4; remark: listed apart in the source
[23] = biological target: T1, Bromodomain-containing protein 4; remark: listed apart in the source
[24] = biological target: T1, Bromodomain-containing protein 4; remark: listed apart in the source
[25] = biological target: T1, Bromodomain-containing protein 4; remark: listed apart in the source
[26] = biological target: T1, Bromodomain-containing protein 4; remark: listed apart in the source
[27] = biological target: T1, Bromodomain-containing protein 4; remark: listed apart in the source
[28] = biological target: T1, Bromodomain-containing protein 4; remark: listed apart in the source
[29] = test system: Bromodomain-containing protein 4 (Homo sapiens), O60885 [E151A]
[30] = test system: Bromodomain-containing protein 4 (Homo sapiens), O60885 [E151A]; remark: listed apart in the source
[31] = test system: Bromodomain-containing protein 4 (Homo sapiens), O60885 [E151A]; remark: listed apart in the source
[32] = test system: Bromodomain-containing protein 4 (Homo sapiens), O60885 [E151A]; remark: listed apart in the source

In the case of `O=C(Nc1ccc(C(F)(F)F)cc1)Nc1ccc(S(=O)(=O)N2CCC[C@H]2CN2CCOCC2)cc1`, the IC50 [1] is reported as 200 nM, the IC50 [2] is reported as 370 nM and the Activity [3] is reported as “Dose-Dependent Effect”. For the same molecule, the IC50 [4] was 1310 nM, the IC50 [5] was 2180 nM and the IC50 [6] was 1900 nM. The Activity [7] was “inactive”, the Vd [8] was 16 L/kg and the clearance [9] was 75 mL/min/kg. The solubility [10] was 3500 µg/mL (≈ 6.83 mM), the Activity [11] was 100% and the Activity [12] was 100%. The Activity [13] was “inactive”, the Activity [14] was “inactive” and the Activity [15] was “Active”. The Activity [16] was “Active”, the Activity [17] was “Active” and the Activity [18] was “Active”. The Activity [19] was “Active”, the ΔTm [20] was 6.6 °C and the ΔTm [21] was 5.8 °C. For the same molecule, the ΔTm [22] was 15.8 °C, the ΔTm [23] was 15.5 °C and the ΔTm [24] was 15.7 °C. For the same molecule, the ΔTm [25] was 0.6 °C, the ΔTm [26] was 0.8 °C and the ΔTm [27] was 0.9 °C. For the same molecule, the ΔTm [28] was 0.7 °C, the ΔTm [29] was 0.7 °C and the ΔTm [30] was 0.7 °C. For the same molecule, the ΔTm [31] was 0.5 °C and the ΔTm [32] was 0.1 °C.
